Measured values: ChEMBL document CHEMBL4400543, “Identification and Characterization of AES-135, a Hydroxamic Acid-Based HDAC Inhibitor That Prolongs Survival in an Orthotopic Mouse Model of Pancreatic Cancer” (J Med Chem, 2019)
Calls of active or inactive are those of the source. The calls are words filed in the database; no cut-off is given here.

Legend:
[1] = biological target: T1, Protein deacetylase HDAC6 (Homo sapiens, UniProt Q9UBN7); assay: Inhibition of recombinant human HDAC6 expressed in SF9 baculoviral system using FAM-labeled acetylated peptide as substrate by EMSA
T1 sequence (Q9UBN7 whole entry): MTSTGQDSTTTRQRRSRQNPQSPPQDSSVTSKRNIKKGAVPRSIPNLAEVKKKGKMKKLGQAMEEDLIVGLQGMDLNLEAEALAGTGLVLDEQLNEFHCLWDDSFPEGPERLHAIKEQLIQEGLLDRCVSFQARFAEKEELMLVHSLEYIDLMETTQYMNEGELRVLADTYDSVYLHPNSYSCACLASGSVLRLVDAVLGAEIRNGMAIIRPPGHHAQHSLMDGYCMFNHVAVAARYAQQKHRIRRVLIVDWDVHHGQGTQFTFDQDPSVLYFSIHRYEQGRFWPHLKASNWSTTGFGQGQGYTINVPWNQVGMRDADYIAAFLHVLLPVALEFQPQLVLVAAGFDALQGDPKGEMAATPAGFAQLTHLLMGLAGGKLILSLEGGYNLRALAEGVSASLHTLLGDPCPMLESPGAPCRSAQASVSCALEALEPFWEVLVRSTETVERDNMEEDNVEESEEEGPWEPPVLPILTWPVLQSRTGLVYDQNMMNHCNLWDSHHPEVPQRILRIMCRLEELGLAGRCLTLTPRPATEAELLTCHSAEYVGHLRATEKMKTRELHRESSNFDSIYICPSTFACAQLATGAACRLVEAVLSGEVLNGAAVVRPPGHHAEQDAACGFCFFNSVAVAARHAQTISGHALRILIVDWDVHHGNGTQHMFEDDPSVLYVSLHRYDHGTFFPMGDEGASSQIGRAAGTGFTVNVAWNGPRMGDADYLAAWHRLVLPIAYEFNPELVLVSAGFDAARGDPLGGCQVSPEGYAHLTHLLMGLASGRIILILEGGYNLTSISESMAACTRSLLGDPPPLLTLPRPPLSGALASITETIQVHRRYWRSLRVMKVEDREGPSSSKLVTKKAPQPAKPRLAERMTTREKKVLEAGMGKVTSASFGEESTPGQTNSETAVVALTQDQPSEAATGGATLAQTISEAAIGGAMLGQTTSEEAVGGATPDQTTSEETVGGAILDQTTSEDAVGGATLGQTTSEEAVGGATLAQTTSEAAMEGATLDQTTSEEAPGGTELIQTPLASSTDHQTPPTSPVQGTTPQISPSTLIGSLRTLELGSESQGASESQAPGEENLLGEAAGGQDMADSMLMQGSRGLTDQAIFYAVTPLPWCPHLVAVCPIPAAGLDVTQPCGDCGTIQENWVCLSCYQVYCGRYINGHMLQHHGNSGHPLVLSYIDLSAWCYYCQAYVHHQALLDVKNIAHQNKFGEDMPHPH
How it was run: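 Full-length recombinant human enzyme from an Sf9 baculovirus system, in 100 mM HEPES pH 7.5 with 25 mM KCl, 0.1% BSA, 0.01% Triton X-100 and 1% DMSO. Final enzyme was 0.5 nM for HDAC3, 60 nM for HDAC6 and 5.0 nM for HDAC8. FAM-acetylated peptide was 1 μM. The read-out was product/(substrate+product) by microfluidic mobility shift, with inhibition set against DMSO and no-enzyme controls (quadruplicate). Compounds were tested at 12 threefold-spaced concentrations, and IC50 came from a four-parameter sigmoid fit.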

[2] = biological target: Protein deacetylase HDAC6 (Homo sapiens) (UniProt Q9UBN7); assay: Inhibition of recombinant human HDAC6 expressed in SF9 baculoviral system at 10 uM using FAM-labeled acetylated peptide as substrate by EMSA relative to control
How it was run: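 Single-point screen at 10 μM compound, using full-length recombinant human enzyme expressed in Sf9 cells. Buffer was HEPES pH 7.5 with KCl, BSA and Triton X-100, and 1% DMSO. Final enzyme was 0.5 nM for HDAC3, 60 nM for HDAC6 and 5.0 nM for HDAC8, with 1 μM FAM-acetylated peptide. Percent inhibition was derived from the product sum ratio relative to DMSO-only (0%) and no-enzyme (100%) controls.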

Homo sapiens = species on record: Homo sapiens; assay: Cytotoxicity against human D425 cells at 39 nM after 72 hrs by Presto Blue assay; assay type: functional, cell-based
How it was run: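 D425 and D458 medulloblastoma cells in DMEM high glucose with 20% FBS, seeded at 1000 cells/well in medium with 1% FBS. Twofold dilutions from 20 μM down to 39 nM. Exposed 3 days at 37 °C. Presto Blue added about 4 h before fluorescence read (540–570 nm). IC50 from % viability versus log concentration.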

[3] = Stability of the compound in DMSO at 10 mM after 25 hrs in presence of reduced L-glutathione by HPLC analysis; assay type: physicochemical; details: 10000 µM
How it was run: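 A 10 mM DMSO stock was mixed with 100-fold excess reduced glutathione in HEPES buffer, pH 7.4. Samples were analysed by reversed-phase HPLC at regular intervals, with UV at 254 nm. Decay of the parent compound was followed as loss of its peak area.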

[4] = Half life in ICR/CD1 mouse hepatocytes at 1 uM up to 120 mins by LC-MS/MS analysis; assay type: ADME, cell-based, Hepatocyte; details: 2 h
[5] = Drug uptake in NSG mouse serum at 20 mg/kg, ip administered as single dose and measured at 8 hrs by HPLC-MS/MS analysis; assay type: ADME, organism-based; details: read-out: Drug uptake
How it was run: (§1)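 NSG mice given a single 20 mg/kg IP dose in Cremophor EL/EtOH (1:1, 4% final volume)/sterile saline. Tail-vein blood at 0.5, 1, 2, 4, 8 and 24 h, n = 2. Drug quantified in serum/plasma. Half-life and clearance calculated assuming 100% bioavailability.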

Pa03C = assay: Cytotoxicity against human Pa03C monolayer cells assessed as reduction in tumor spheroid intensity after 72 hrs by Alamar Blue assay; assay type: functional, cell-based
How it was run: (§2)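 Monolayer proliferation of STR-authenticated, mycoplasma-checked patient-derived PDAC lines and mouse KPC cells. Plated at 2000 cells/well, treated 72 h, read by alamarBlue. At least triplicate, n = 3–5.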

[6] = Cytotoxicity against mouse KPC monolayer cells assessed as reduction in tumor spheroid intensity after 72 hrs by Alamar Blue assay; assay type: functional, cell-based; how it was run: as §2
[7] = Stability of the compound in DMSO at 10 mM after 16 hrs in presence of 100 fold excess reduced L-glutathione by 19F NMR analysis; assay type: physicochemical; details: 10000 µM
[8] = biological target: Signal transducer and activator of transcription 3 (Homo sapiens) (UniProt P40763); assay: Inhibition of STAT3 phosphorylation at Y705 residue in human BTSC 100EF cells at 1 to 10 uM after 24 hrs by Western blot method; assay type: cell-based
How it was run: (§3)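 BTSCs dissociated to single cells and treated with drug or DMSO. Lysed in RIPA buffer with protease inhibitors. 20 μg lysate run on SDS-PAGE and transferred to nitrocellulose. Blocked in 5% milk, primary antibody overnight at 4 °C, then HRP secondary for 1 h.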

[9] = biological target: Signal transducer and activator of transcription 3 (Homo sapiens) (UniProt P40763); assay: Inhibition of STAT3 phosphorylation at Y705 residue in human BTSC 143EF cells at 1 to 10 uM after 24 hrs by Western blot method; assay type: cell-based; how it was run: as §3
[10] = Cmax in NSG mouse at 20 mg/kg, ip administered as single dose and measured at 0.5 hrs by HPLC-MS/MS analysis; assay type: ADME, organism-based; set-up: dose 20 mg/kg, route intraperitoneal; details: in vivo; how it was run: as §1

Chain of Signal transducer and activator of transcription 3 (Homo sapiens) (P40763 whole entry): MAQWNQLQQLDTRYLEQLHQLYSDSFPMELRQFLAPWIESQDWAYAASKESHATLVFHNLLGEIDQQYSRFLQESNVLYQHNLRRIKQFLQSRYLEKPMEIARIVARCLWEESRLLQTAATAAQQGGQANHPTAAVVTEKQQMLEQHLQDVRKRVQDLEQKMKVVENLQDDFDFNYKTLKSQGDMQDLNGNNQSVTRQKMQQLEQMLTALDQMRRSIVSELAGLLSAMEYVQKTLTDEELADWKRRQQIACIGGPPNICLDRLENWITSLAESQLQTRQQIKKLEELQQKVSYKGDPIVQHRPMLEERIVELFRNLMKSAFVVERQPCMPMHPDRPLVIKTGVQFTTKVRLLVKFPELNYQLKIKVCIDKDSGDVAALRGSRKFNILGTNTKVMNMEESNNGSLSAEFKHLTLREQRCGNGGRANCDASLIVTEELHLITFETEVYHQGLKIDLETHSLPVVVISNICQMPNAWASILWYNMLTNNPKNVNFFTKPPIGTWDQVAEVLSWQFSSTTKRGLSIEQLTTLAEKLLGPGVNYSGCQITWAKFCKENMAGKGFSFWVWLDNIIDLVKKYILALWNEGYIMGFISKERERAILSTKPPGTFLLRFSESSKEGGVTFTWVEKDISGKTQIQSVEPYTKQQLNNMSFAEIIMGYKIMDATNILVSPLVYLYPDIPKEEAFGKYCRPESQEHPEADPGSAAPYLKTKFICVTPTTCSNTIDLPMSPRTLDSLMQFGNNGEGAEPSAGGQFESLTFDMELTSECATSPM

## CC(C)(C)c1ccc(CN(C(=O)CN(Cc2c(F)c(F)c(F)c(F)c2F)S(=O)(=O)c2ccc(F)cc2)c2ccc(C(=O)NO)cc2)cc1
[1]
  IC50: 190 nM
[2]
  inhibition: 98%
Homo sapiens
  Activity: Active
[3]
  Stability: Stable
[4]
  t1/2: 38.5 min
[5]
  concentration at 8 h: 6390 ng/mL
Pa03C
  IC50: 3.4 µM
[6]
  IC50: 1300 nM
[7]
  Stability: Stable
[8]
  inhibition: inactive
[9]
  inhibition: inactive
[10]
  Cmax: 10.7 µM
